Experimental data as given in ChEMBL document CHEMBL2424622, “Development of amino-pyrimidine inhibitors of c-Jun N-terminal kinase (JNK): kinase profiling guided optimization of a 1,2,3-benzotriazole lead” (Bioorg Med Chem Lett, 2013).

Key:
[1] = system: Tyrosine-protein kinase ABL1 (Homo sapiens), P00519 [Q252H]; experiment: Competitive binding affinity to ABL1 Q252H mutant (unknown origin) at 10 uM in presence of ATP relative to control
[2] = target: Atypical kinase COQ8A, mitochondrial (Homo sapiens, UniProt Q8NI60); experiment: Competitive binding affinity to ADCK3 (unknown origin) at 10 uM in presence of ATP relative to control
How it was run: (§1)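 In vitro ATP-site competition binding assay across a diverse panel of 128 kinases, with each compound tested at a single concentration. Kinase binding is expressed relative to control.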

[3] = target: T1, Myosin light chain kinase family member 4 (Homo sapiens) (UniProt Q86YV6); experiment: Competitive binding affinity to SgK085 (unknown origin) at 10 uM in presence of ATP relative to control
T1 sequence (whole entry): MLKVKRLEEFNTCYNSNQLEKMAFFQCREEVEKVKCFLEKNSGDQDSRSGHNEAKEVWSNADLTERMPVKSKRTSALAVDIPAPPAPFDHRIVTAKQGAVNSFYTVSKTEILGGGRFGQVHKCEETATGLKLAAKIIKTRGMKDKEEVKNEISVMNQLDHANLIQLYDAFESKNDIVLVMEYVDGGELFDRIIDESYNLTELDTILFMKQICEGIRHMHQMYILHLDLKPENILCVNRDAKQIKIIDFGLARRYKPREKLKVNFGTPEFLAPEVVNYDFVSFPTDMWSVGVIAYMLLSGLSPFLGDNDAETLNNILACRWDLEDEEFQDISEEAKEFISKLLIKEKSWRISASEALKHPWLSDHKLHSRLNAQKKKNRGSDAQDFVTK

[4] = target: Wee1-like protein kinase (Homo sapiens) (UniProt P30291); experiment: Competitive binding affinity to WEE1 (unknown origin) at 10 uM in presence of ATP relative to control
[5] = target: Dual specificity mitogen-activated protein kinase kinase 1 (Homo sapiens) (UniProt Q02750); experiment: Competitive binding affinity to MEK1 (unknown origin) at 10 uM in presence of ATP relative to control
[6] = target: Serine/threonine-protein kinase 24 (Homo sapiens) (UniProt Q9Y6E0); experiment: Competitive binding affinity to MST3 (unknown origin) at 10 uM in presence of ATP relative to control
[7] = system: Epidermal growth factor receptor (Homo sapiens), P00533 [G719S]; experiment: Competitive binding affinity to EGFR G719S mutant (unknown origin) at 10 uM in presence of ATP relative to control
How it was run: (§2)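 In vitro ATP-site competition binding assay, part of profiling against a diverse panel of 128 kinases. Each compound was tested at a single concentration of 10 µM. Kinome selectivity was summarized as S15 selectivity scores.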

[8] = target: Serine/threonine-protein kinase N2 (Homo sapiens) (UniProt Q16513); experiment: Competitive binding affinity to PKN2 (unknown origin) at 10 uM in presence of ATP relative to control
How it was run: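 In vitro ATP-site competition binding assay across a diverse panel of 128 kinases, with compound tested at a single concentration. Kinase selectivity scores (S15) were calculated from the panel profiles.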

[9] = organism: Homo sapiens; experiment: Competitive binding affinity to EGFR L747 to T751 deletion mutant, Sins mutant (unknown origin) at 10 uM in presence of ATP relative to control
[10] = target: T2, Dual specificity mitogen-activated protein kinase kinase 6 (Homo sapiens) (UniProt P52564); experiment: Competitive binding affinity to MEK6 (unknown origin) at 10 uM in presence of ATP relative to control
T2 sequence (whole entry): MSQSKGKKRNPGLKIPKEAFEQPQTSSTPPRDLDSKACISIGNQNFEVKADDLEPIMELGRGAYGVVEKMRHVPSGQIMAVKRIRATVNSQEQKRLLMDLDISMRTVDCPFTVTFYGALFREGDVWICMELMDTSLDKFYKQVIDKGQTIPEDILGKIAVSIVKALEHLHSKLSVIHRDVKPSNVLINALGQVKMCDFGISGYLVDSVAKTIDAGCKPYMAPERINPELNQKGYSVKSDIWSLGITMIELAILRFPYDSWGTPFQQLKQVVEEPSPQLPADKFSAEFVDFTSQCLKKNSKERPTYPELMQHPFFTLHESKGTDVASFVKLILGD

[11] = target: Ribosomal protein S6 kinase alpha-5 (Homo sapiens) (UniProt O75582); experiment: Competitive binding affinity to RPS6KA5 kinase domain 2 (unknown origin) at 10 uM in presence of ATP relative to control
[12] = target: Cyclin-dependent kinase 2 (Homo sapiens) (UniProt P24941); experiment: Competitive binding affinity to CDK2 (unknown origin) at 10 uM in presence of ATP relative to control; how it was run: as §1
[13] = system: Tyrosine-protein kinase ABL1 (Homo sapiens), P00519 [Y253F]; experiment: Competitive binding affinity to ABL1 Y253F mutant (unknown origin) at 10 uM in presence of ATP relative to control
[14] = system: Tyrosine-protein kinase ABL1 (Homo sapiens), P00519 [T315I]; experiment: Competitive binding affinity to ABL1 T315I mutant (unknown origin) at 10 uM in presence of ATP relative to control; how it was run: as §1
[15] = target: Casein kinase I isoform gamma-3 (Homo sapiens) (UniProt Q9Y6M4); experiment: Competitive binding affinity to CSNK1G3 (unknown origin) at 10 uM in presence of ATP relative to control
[16] = target: Serine/threonine-protein kinase MARK1 (Homo sapiens) (UniProt Q9P0L2); experiment: Competitive binding affinity to MARK1 (unknown origin) at 10 uM in presence of ATP relative to control; how it was run: as §2
[17] = target: Serine/threonine-protein kinase MRCK beta (Homo sapiens) (UniProt Q9Y5S2); experiment: Competitive binding affinity to MRCKB (unknown origin) at 10 uM in presence of ATP relative to control
[18] = target: Phosphatidylinositol 4,5-bisphosphate 3-kinase catalytic subunit alpha isoform (Homo sapiens) (UniProt P42336); experiment: Competitive binding affinity to PIK3CA (unknown origin) at 10 uM in presence of ATP relative to control
[19] = target: Serine/threonine-protein kinase pim-1 (Homo sapiens) (UniProt P11309); experiment: Competitive binding affinity to PIM1 (unknown origin) at 10 uM in presence of ATP relative to control
[20] = system: Epidermal growth factor receptor (Homo sapiens), P00533 [L858R]; experiment: Competitive binding affinity to EGFR L858R mutant (unknown origin) at 10 uM in presence of ATP relative to control; how it was run: as §2

O[C@H]1CC[C@H](Nc2nccc(-n3nnc4ccccc43)n2)CC1
inhibition [1]: 74%
inhibition [2]: 92%
inhibition [3]: 97%
inhibition [4]: < 50%
inhibition [5]: < 50%
inhibition [6]: 78%
inhibition [7]: < 50%
inhibition [8]: 69%
inhibition [9]: < 50%
inhibition [10]: 96%
inhibition [11]: 85%
inhibition [12]: 94%
inhibition [13]: 66%
inhibition [14]: < 50%
inhibition [15]: 96%
inhibition [16]: < 50%
inhibition [17]: < 50%
inhibition [18]: 84%
inhibition [19]: 87%
inhibition [20]: < 50%

CS(=O)(=O)CCCOc1cccc2c1ccn2-c1ccnc(N[C@H]2CC[C@H](C(=O)N3CCC(O)CC3)CC2)n1
inhibition [2]: > 85%
inhibition [3]: > 85%
inhibition [10]: > 85%

O[C@H]1CC[C@H](Nc2nccc(-n3ncc4ccccc43)n2)CC1
inhibition [1]: < 50%
inhibition [2]: 89%
inhibition [3]: 96%
inhibition [4]: < 50%
inhibition [5]: < 50%
inhibition [6]: 78%
inhibition [7]: < 50%
inhibition [8]: < 50%
inhibition [9]: < 50%
inhibition [10]: 90%
inhibition [11]: 66%
inhibition [12]: 94%
inhibition [13]: < 50%
inhibition [14]: < 50%
inhibition [15]: < 50%
inhibition [16]: < 50%
inhibition [17]: < 50%
inhibition [18]: 78%
inhibition [19]: 96%
inhibition [20]: < 50%

O[C@H]1CC[C@H](Nc2nccc(-c3n[nH]c4ccccc34)n2)CC1
inhibition [1]: < 50%
inhibition [2]: 79%
inhibition [7]: < 50%
inhibition [8]: 67%
inhibition [9]: < 50%
inhibition [12]: 100%
inhibition [13]: < 50%
inhibition [14]: 96%
inhibition [16]: 66%
inhibition [19]: 99%
inhibition [20]: < 50%

O[C@H]1CC[C@H](Nc2nccc(-n3ccc4ccccc43)n2)CC1
inhibition [1]: < 50%
inhibition [2]: 80%
inhibition [3]: 98%
inhibition [4]: < 50%
inhibition [5]: < 50%
inhibition [6]: 83%
inhibition [7]: < 50%
inhibition [8]: < 50%
inhibition [9]: < 50%
inhibition [10]: 90%
inhibition [11]: < 50%
inhibition [12]: 90%
inhibition [13]: < 50%
inhibition [14]: < 50%
inhibition [15]: < 50%
inhibition [16]: < 50%
inhibition [17]: < 50%
inhibition [18]: < 50%
inhibition [19]: 76%
inhibition [20]: < 50%
